# In ChEMBL document CHEMBL1817631, “Synthesis and characterization of tritylthioethanamine derivatives with potent KSP inhibitory activity” (Bioorg Med Chem, 2011):
# pIC50: −log10 of the molar value. The source made the active and inactive calls. The rule behind the calls is not given here.
# Experiments:
# [1] = molecular target: T1, Kinesin-like protein Klp61F (Drosophila melanogaster) (UniProt P46863); assay: Inhibition of Drosophila melanogaster Klp61F in S2 cells at 100 uM up to 7 hrs by immunofluorescence analysis; format: cell-based
# T1 sequence (whole entry): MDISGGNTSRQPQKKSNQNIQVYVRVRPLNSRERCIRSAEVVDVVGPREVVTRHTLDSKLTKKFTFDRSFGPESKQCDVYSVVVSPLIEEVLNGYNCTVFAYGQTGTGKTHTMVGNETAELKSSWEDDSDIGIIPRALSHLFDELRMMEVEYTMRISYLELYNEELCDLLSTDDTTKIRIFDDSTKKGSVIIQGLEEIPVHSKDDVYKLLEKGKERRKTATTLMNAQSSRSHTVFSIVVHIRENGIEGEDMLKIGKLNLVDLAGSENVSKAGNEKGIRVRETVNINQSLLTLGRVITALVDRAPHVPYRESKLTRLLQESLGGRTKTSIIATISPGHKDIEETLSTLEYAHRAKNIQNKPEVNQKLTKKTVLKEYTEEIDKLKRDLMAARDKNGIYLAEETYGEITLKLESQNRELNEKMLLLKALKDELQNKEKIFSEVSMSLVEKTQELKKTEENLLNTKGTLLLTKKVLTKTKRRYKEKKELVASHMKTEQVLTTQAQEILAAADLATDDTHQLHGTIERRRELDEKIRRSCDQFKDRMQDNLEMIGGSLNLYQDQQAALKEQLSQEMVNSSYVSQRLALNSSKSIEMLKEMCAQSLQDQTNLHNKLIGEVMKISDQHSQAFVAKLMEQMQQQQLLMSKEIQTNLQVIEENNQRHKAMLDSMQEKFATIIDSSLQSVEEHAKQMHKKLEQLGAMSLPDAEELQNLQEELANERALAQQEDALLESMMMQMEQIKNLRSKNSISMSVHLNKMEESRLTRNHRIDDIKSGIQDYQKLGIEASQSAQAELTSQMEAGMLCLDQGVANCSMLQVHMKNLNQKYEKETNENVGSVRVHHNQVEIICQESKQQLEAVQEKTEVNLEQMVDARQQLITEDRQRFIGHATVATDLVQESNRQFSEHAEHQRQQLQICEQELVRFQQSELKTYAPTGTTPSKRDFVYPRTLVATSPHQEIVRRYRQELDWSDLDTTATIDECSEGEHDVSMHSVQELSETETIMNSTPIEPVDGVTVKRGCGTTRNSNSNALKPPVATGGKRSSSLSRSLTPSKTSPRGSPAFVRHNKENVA
# Procedure, shortened: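 Drosophila S2 cells were exposed to compound over a three-log concentration range up to 100 μM, with treatments extending up to 7 h. Bipolar spindle formation was scored by immunofluorescence.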
# [2] = test system: CAKI-1; assay: Growth inhibition of human Caki1 cells; format: functional
# [3] = test system: HOP-62; assay: Growth inhibition of human HOP62 cells; format: functional
# [4] = test system: MOLT-4; assay: Growth inhibition of human MOLT4 cells; format: functional
# [5] = test system: UACC-257; assay: Growth inhibition of human UACC257 cells; format: functional
# [6] = test system: OVCAR-4; assay: Growth inhibition of human OVCAR4 cells; format: functional
# [7] = test system: SF-295; assay: Growth inhibition of human SF295 cells; format: functional
# [8] = test system: 786-0; assay: Growth inhibition of human 786-0 cells; format: functional
# [9] = test system: HeLa; assay: Inhibition of bipolar spindle formation in human HeLa cells at 1 uM; format: functional, cell-based
# Procedure, shortened: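 HeLa cells were grown in MEM with Earle's BSS, 10% FBS, sodium bicarbonate and pyruvate at 37°C in 5% CO2. They were exposed to compound in DMSO for 4 h, with 0.1% DMSO as carrier control. Cells were fixed in −20°C methanol and immunostained for tubulin, with DNA counterstained. Bipolar spindle formation was scored in 100 mitotic cells per condition.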
# [10] = test system: LOX IMVI; assay: Growth inhibition of human LOXIMVI cells; format: functional
# [11] = test system: Malme-3M; assay: Growth inhibition of human MALME-3M cells; format: functional
# [12] = test system: NCI-H23; assay: Growth inhibition of human NCI-H23 cells; format: functional
# [13] = test system: SK-MEL-2; assay: Growth inhibition of human SK-MEL-2 cells; format: functional
# [14] = test system: NCI-H522; assay: Growth inhibition of human NCI-H522 cells; format: functional
# [15] = test system: IGROV-1; assay: Growth inhibition of human IGROV1 cells; format: functional
# [16] = test system: SNB-75; assay: Growth inhibition of human SNB75 cells; format: functional
# [17] = test system: COLO 205; assay: Growth inhibition of human COLO205 cells; format: functional
# [18] = test system: TK-10; assay: Growth inhibition of human TK10 cells; format: functional
# [19] = test system: SNB-19; assay: Growth inhibition of human SNB19 cells; format: functional
# [20] = test system: ACHN; assay: Growth inhibition of human ACHN cells; format: functional
# [21] = test system: OVCAR-3; assay: Growth inhibition of human OVCAR3 cells; format: functional
# [22] = test system: NCI-H226; assay: Growth inhibition of human NCI-H226 cells; format: functional
# [23] = test system: EKVX; assay: Growth inhibition of human EKVX cells; format: functional
# [24] = test system: HeLa; assay: Effect on interphase microtubule organization in human HeLa cells at 1 uM; format: functional, cell-based
# Procedure, shortened: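 HeLa cells were grown in MEM/Earle's BSS with 10% FBS at 37 °C and 5% CO2, then treated 4 h with 1 μM compound or 0.1% DMSO carrier. Cells were fixed in 100% MeOH at −20 °C and blocked in PBS-5% BSA. They were stained overnight at 4 °C with mouse anti-tubulin and for DNA, then imaged by epifluorescence with structured illumination.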
# [25] = test system: UACC-62; assay: Growth inhibition of human UACC62 cells; format: functional
# [26] = test system: UO-31; assay: Growth inhibition of human UO31 cells; format: functional
# [27] = test system: CCRF-CEM; assay: Growth inhibition of human CCRF-CEM cells; format: functional
# [28] = test system: SR; assay: Growth inhibition of human SR cells; format: functional
# [29] = test system: SK-MEL-28; assay: Growth inhibition of human SK-MEL-28 cells; format: functional
# [30] = molecular target: Kinesin-like protein KIF11 (Homo sapiens, UniProt P52732); assay: Inhibition of human recombinant microtubule-activated KSP motor domain ATPase activity after 10 mins by end-point assay
# Sequence of Kinesin-like protein KIF11 (P52732 whole entry, the tested form may be a part): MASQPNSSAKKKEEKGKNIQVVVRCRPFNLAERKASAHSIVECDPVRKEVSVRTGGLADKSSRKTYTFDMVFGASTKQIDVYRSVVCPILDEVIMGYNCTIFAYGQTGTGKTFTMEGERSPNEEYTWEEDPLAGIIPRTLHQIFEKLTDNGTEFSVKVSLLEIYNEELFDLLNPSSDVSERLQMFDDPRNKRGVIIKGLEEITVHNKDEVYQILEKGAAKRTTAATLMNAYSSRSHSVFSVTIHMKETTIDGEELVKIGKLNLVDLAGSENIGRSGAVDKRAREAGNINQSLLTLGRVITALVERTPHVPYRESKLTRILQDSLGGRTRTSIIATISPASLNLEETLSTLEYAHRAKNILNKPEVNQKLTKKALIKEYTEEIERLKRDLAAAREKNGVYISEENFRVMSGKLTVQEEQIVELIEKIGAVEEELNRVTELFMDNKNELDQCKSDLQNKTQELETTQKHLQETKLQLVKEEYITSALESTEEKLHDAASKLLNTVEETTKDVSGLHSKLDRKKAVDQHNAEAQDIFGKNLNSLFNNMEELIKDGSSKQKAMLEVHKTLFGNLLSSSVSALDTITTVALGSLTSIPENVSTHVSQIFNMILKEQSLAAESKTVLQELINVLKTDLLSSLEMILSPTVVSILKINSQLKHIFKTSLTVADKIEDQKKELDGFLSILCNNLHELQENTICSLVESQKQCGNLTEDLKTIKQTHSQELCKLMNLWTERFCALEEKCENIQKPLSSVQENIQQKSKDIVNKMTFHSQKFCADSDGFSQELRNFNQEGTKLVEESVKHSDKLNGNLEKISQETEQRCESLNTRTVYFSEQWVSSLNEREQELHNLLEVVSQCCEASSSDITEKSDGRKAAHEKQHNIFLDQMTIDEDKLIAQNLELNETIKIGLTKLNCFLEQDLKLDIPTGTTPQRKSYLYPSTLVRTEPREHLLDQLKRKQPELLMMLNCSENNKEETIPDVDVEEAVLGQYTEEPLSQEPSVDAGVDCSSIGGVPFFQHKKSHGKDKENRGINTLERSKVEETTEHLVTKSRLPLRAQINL
# [31] = test system: SF-539; assay: Growth inhibition of human SF539 cells; format: functional
# [32] = test system: HCT-15; assay: Growth inhibition of human HCT15 cells; format: functional
# [33] = test system: SF-268; assay: Growth inhibition of human SF268 cells; format: functional
# [34] = test system: SK-OV-3; assay: Growth inhibition of human SKOV3 cells; format: functional
# [35] = test system: SK-MEL-5; assay: Growth inhibition of human SK-MEL-5 cells; format: functional
# [36] = Growth inhibition of human […] cells; format: functional
# [37] = test system: HCT-116; assay: Growth inhibition of human HCT116 cells; format: functional
# [38] = test system: K562; assay: Growth inhibition of human K562 cells; format: functional
# [39] = test system: U-251; assay: Growth inhibition of human U251 cells; format: functional
# [40] = test system: NCI-H322M; assay: Growth inhibition of human NCI-H322M cells; format: functional
# [41] = test system: OVCAR-5; assay: Growth inhibition of human OVCAR5 cells; format: functional
# [42] = test system: HT-29; assay: Growth inhibition of human HT-29 cells; format: functional
# [43] = test system: SW-620; assay: Growth inhibition of human SW620 cells; format: functional
# [44] = test system: A549; assay: Growth inhibition of human A549 cells; format: functional
# [45] = test system: HCC 2998; assay: Growth inhibition of human HCC2998 cells; format: functional
# [46] = test system: SK-OV-3; assay: Ratio of GI50 for human M14 cells to GI50 for human SK-OV-3 cells; format: functional
# [47] = test system: OVCAR-8; assay: Growth inhibition of human OVCAR8 cells; format: functional
# [48] = test system: SN12C; assay: Growth inhibition of human SN12C cells; format: functional
# [49] = test system: M14; assay: Growth inhibition of human M14 cells; format: functional
compound,measurement,setting,value
COc1ccc(C(SC[C@@H](N)CO)(c2ccccc2)c2ccccc2)cc1,inhibition,[1],inactive
COc1ccc(C(SCCN)(c2ccccc2)c2ccccc2)cc1,inhibition,[1],inactive
same,GI50,[2],190 nM
same,GI50,[3],660 nM
same,GI50,[4],500 nM
same,GI50,[5],700 nM
same,GI50,[6],1400 nM
same,GI50,[7],180 nM
same,GI50,[8],400 nM
same,inhibition,[9],Active
same,GI50,[10],500 nM
same,GI50,[11],220 nM
same,GI50,[12],510 nM
same,GI50,[13],60 nM
same,GI50,[14],40 nM
same,GI50,[15],150 nM
same,GI50,[16],600 nM
same,GI50,[17],210 nM
same,GI50,[18],1560 nM
same,GI50,[19],340 nM
same,GI50,[20],690 nM
same,GI50,[21],150 nM
same,GI50,[22],1740 nM
same,GI50,[23],390 nM
same,Activity,[24],inactive
same,GI50,[25],400 nM
same,GI50,[26],500 nM
same,GI50,[27],160 nM
same,GI50,[28],130 nM
same,GI50,[29],640 nM
same,pIC50,[30],6.87
same,GI50,[31],250 nM
same,GI50,[32],50 nM
same,GI50,[33],150 nM
same,GI50,[34],80 nM
same,GI50,[35],50 nM
same,GI50,[36],310 nM
same,GI50,[37],40 nM
same,GI50,[38],40 nM
same,GI50,[39],50 nM
same,GI50,[40],60 nM
same,GI50,[41],570 nM
same,GI50,[42],350 nM
same,GI50,[43],70 nM
same,GI50,[44],100 nM
same,GI50,[45],240 nM
same,RatioGI50,[46],1250
same,GI50,[47],120 nM
same,GI50,[48],130 nM
same,GI50,[49],30 nM
